Assay results from ChEMBL document CHEMBL1153852, “Steroidal lactones as inhibitors of 17beta-hydroxysteroid dehydrogenase type 5: chemical synthesis, enzyme inhibitory activity, and assessment of estrogenic and androgenic activities” (Eur J Med Chem, 2009).
The source made the active and inactive calls. The rule behind the calls is not given here.

Key:
[1] = target: T1, Aldo-keto reductase family 1 member C3 (Homo sapiens) (UniProt P42330); assay: Inhibition of human 17beta-HSD5 expressed in HEK293 cells assessed as enzyme-mediated transformation of [14C]-4-androstene-3,17-dione in to [14C]-testosterone at 0.3 uM after 18 hrs; type: cell-based
T1 sequence (whole entry): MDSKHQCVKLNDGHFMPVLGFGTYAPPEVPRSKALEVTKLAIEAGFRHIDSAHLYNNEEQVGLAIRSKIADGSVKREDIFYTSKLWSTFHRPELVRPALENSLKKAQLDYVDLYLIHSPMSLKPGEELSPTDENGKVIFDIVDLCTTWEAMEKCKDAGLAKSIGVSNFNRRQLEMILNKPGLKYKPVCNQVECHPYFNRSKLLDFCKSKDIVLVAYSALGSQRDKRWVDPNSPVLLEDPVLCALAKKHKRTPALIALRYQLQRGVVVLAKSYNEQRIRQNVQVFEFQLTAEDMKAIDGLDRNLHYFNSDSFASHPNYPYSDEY
Method in brief: (§1)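 Intact HEK-293 cells stably over-expressing human 17β-HSD5, in freshly changed culture medium. [14C]-4-androstene-3,17-dione is added at 100 nM with inhibitor from an ethanolic solution; controls get ethanol only. After 18 h the conversion to [14C]-T is measured.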

[2] = target: T1, Aldo-keto reductase family 1 member C3 (Homo sapiens); assay: Inhibition of human 17beta-HSD5 expressed in HEK293 cells assessed as enzyme-mediated transformation of [14C]-4-androstene-3,17-dione in to [14C]-testosterone at 3 uM after 18 hrs; type: cell-based; method in brief: as §1
[3] = target: T2, Aldo-keto reductase family 1 member C3 (Homo sapiens, UniProt P42330); assay: Inhibition of human 17beta-HSD5 expressed in HEK293 cells assessed as enzyme-mediated transformation of [14C]-4-androstene-3,17-dione in to [14C]-testosterone after 18 hrs; type: cell-based
T2 sequence (P42330 whole entry): T1 sequence (whole entry)
Method in brief: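 Intact HEK-293 cells stably over-expressing human 17β-HSD5, in fresh culture medium. [14C]-4-androstene-3,17-dione 0.1 μM with inhibitor added in ethanol (ethanol alone as control), 18 h.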

[4] = test system: ZR-75-1; assay: Estrogenic activity in human ZR-75-1 cells expressing estrogen receptor assessed as estrogen-induced cell proliferation at 1 uM after 9 days relative to estrogen; type: functional
Method in brief: (§2)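 ZR-75-1 cells are resuspended in phenol red-free RPMI 1640 with 5% dextran-charcoal-treated FBS and seeded at 10,000 cells/well. After 3 days of adhesion, lactones from ethanol stocks are added alone or with E2 (0.1 nM). Cells grow 9 days at 37 °C in 5% CO2, with medium changed every 2–3 days. DNA is measured by DABA fluorescence; E2-induced growth is set to 100%.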

[5] = test system: ZR-75-1; assay: Antiestrogenic activity in human ZR-75-1 cells expressing estrogen receptor assessed as inhibition of estrogen-induced cell proliferation at 0.03 uM after 9 days relative to estrogen; type: functional, cell-based; method in brief: as §2
[6] = test system: ZR-75-1; assay: Antiestrogenic activity in human ZR-75-1 cells expressing estrogen receptor assessed as inhibition of estrogen-induced cell proliferation at 1 uM after 9 days relative to estrogen; type: functional, cell-based; method in brief: as §2
[7] = organism: Mus musculus; assay: Androgenic activity in mouse SC115 cells expressing androgen receptor assessed as DHT-induced cell proliferation at 0.1 uM after 10 days relative to DHT; type: functional, cell-based
Method in brief: (§3)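 SC115 Shionogi clone selected for DHT sensitivity, in MEM with 2% dextran-charcoal-treated FCS, seeded at 20,000 cells/well. After 24 h the medium is renewed and lactones added at 0.1 and 1, without DHT. Final ethanol is 0.01%. Cells are grown 10 days at 37 °C in 5% CO2, with medium changed every 3–4 days. DNA is measured by DABA fluorescence; DHT-stimulated growth is set to 100%.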

[8] = organism: Mus musculus; assay: Androgenic activity in mouse SC115 cells expressing androgen receptor assessed as DHT-induced cell proliferation at 1 uM after 10 days relative to DHT; type: functional, cell-based; method in brief: as §3
[9] = target: T3, 17-beta-hydroxysteroid dehydrogenase type 2 (Homo sapiens) (UniProt P37059); assay: Inhibition of human 17beta-HSD2 expressed in HEK293 cells assessed as enzyme-mediated transformation of [14C]-testosterone in to [14C]-4-androstene-3,17-dione at 1 uM; type: cell-based
T3 sequence (whole entry): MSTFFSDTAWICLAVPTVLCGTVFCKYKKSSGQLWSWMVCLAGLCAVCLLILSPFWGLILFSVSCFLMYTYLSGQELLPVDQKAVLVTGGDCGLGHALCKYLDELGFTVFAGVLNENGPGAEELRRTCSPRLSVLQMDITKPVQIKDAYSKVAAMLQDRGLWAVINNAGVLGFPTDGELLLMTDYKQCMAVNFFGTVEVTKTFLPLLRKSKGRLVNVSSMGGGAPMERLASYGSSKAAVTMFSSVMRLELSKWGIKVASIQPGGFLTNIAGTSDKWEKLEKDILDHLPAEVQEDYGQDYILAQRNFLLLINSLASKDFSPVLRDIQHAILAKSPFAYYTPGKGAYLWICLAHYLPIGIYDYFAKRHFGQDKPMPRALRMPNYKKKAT

[10] = target: T4, Progesterone receptor (Rattus norvegicus) (UniProt Q63449); assay: Binding affinity to rat uterus progesterone receptor at 10 uM
T4 sequence (whole entry): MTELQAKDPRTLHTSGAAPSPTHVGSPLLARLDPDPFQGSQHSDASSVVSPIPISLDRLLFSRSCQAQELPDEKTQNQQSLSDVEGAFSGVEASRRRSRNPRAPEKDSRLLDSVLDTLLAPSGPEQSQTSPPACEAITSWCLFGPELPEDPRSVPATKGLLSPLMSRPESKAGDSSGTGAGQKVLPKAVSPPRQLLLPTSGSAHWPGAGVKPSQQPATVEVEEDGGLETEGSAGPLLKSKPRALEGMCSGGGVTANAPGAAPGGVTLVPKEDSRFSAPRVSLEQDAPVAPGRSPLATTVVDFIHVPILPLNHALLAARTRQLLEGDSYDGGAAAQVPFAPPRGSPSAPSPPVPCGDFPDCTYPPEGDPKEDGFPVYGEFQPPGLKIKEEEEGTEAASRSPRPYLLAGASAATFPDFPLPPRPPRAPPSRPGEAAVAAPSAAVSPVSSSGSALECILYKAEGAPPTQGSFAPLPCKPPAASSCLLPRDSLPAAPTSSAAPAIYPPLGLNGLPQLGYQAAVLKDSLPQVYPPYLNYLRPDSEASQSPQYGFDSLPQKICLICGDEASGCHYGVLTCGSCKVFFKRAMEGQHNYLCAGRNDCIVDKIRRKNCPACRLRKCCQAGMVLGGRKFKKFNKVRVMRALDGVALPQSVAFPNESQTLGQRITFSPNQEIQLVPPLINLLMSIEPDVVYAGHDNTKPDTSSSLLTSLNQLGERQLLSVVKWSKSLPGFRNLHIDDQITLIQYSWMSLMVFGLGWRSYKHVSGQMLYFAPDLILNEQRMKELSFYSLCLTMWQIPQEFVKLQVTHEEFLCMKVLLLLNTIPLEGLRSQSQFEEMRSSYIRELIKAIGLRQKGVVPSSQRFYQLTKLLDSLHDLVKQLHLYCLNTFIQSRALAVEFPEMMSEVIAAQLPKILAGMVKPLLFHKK

Activity [9] | Activity [10] | SMILES | inhibition [1] | inhibition [2] | IC50 [3] | Activity [4] | Activity [5] | Activity [6] | Activity [7] | Activity [8]
– | – | CC1(C)CC[C@@]2(CC[C@H]3[C@@H]4CCc5ccccc5[C@H]4CC[C@@]32C)OC1=O | 94% | 95% | 2.9 nM | 50% | inactive | inactive | inactive | inactive
inactive | 35% | CC1(C)CC[C@@]2(CC[C@H]3[C@@H]4CCc5cc(O)ccc5[C@H]4CC[C@@]32C)OC1=O | 86% | 94% | 28 nM | 30% | inactive | Active | inactive | inactive
